# Assay results pooled from the literature.
# Lines come from different studies, so protocols differ.
# Target: Ephrin type-A receptor 4 (EPHA4, Homo sapiens, UniProt P54764)
Compound,observed,method,concentration,remaining binding
O=C(NCCCN1CCOCC1)c1ccc(Nc2nccc(-c3cc4ccccc4s3)n2)cc1,binding,competition with immobilised ligand,1 µM,82%
O=C(Nc1c[nH]nc1C(=O)NC1CCNCC1)c1cc(F)cc(F)c1,binding,competition with immobilised ligand,1 µM,100%
CC1CCCN1c1nccc(-c2cnn3ncccc23)n1 (stereo not shown),binding,,1 µM,97%
O=C(NCCCN1CCOCC1)c1ccc(Nc2ncc(Cl)c(-c3ccc(Cl)s3)n2)cc1,binding,competition with immobilised ligand,1 µM,89%
C[C@@H]1CN(c2cc(-c3n[nH]c4ccc(OC5(C)CC5)cc34)ncn2)C[C@H](C)O1,cell-free assay,competition with immobilised ligand,0.1 µM,89%
C[C@@H]1CCN(c2nccc(-c3cnn4ncccc34)n2)C1,binding,,1 µM,100%
Cc1c(NC(=O)c2cc(C(N)=O)nc3cc(F)ccc23)c(C(F)(F)F)nn1Cc1ccc(C(C)(C)C)cc1,cell-free assay,competition with immobilised ligand,1 µM,100%
c1cncc(-c2cccc(Nc3nccc(NC4CCCCC4)n3)c2)c1,binding,competition with immobilised ligand,10 µM,100%
CN(CCCC(F)(F)F)c1nccc(-c2cnn3ncccc23)n1,binding,,1 µM,100%
O=C(Nc1ccc(Oc2ccc(F)cc2)cc1)N1CCc2ncccc2[C@H]1c1ccc(F)cc1,cell-free assay,competition with immobilised ligand,1 µM,100%
Nc1ncc2c(n1)-c1c([nH]c3ccc(C#CC4CC4)cc13)CCCC2,binding,competition with immobilised ligand,1 µM,100%
FC(F)(F)Oc1cccc(-c2cnc3ccc(-c4ccncc4)nn23)c1,cell-free assay,competition with immobilised ligand,5 µM,92%
CNCc1ccccc1-c1csc([C@@H](C)Nc2nc(C)nc3cc(OC)c(OC)cc23)c1,cell-free assay,competition with immobilised ligand,1 µM,79%
Cc1cnn2ncc(-c3ccnc(N(C)C)n3)c2c1,binding,,1 µM,96%
CCN1CCN(Cc2ccc(C(=O)Nc3ccc(C)c(Oc4ccc5c(c4)CC(=O)N5)c3)cc2C(F)(F)F)CC1,binding,competition with immobilised ligand,1 µM,100%
CN(C)c1nccc(-c2cnc3ncccn23)n1,binding,,1 µM,100%
CC(=O)c1c(NS(C)(=O)=O)c2cc(-c3ccc(Cl)cc3)c(-c3ccc(Cl)cc3Cl)nc2n(C)c1=O,cell-free assay,competition with immobilised ligand,1 µM,98%
N[C@H]1CCN(c2nccc(-c3cnn4ncccc34)n2)C1,binding,,1 µM,100%
O=C(c1ccc(Nc2nccc(-c3cc4ccccc4s3)n2)cc1)N1CCC(N2CCCC2)CC1,binding,competition with immobilised ligand,1 µM,91%
O=C1NC(c2ccccn2)Sc2ccccc21 (stereo not shown),cell-free assay,competition with immobilised ligand,1 µM,89%
CN(C)c1ncc(F)c(-c2cnn3ncccc23)n1,binding,,1 µM,100%
COc1cnc(Nc2cccc(S(N)(=O)=O)c2)nc1N1CCN(c2ccccc2)C(=O)C1,binding,competition with immobilised ligand,1 µM,100%
